Laboratory results reported in ChEMBL document CHEMBL4017498, “Pilot in Vivo Structure-Activity Relationship of Dihydromethysticin in Blocking 4-(Methylnitrosamino)-1-(3-pyridyl)-1-butanone-Induced O6-Methylguanine and Lung Tumor in A/J Mice” (J Med Chem, 2017).

Assays:
Mus musculus [1] = assay: Reduction in NNK-induced O6-methylguanine DNA adduct formation in A/J mouse lung at 200 ppm administered with AIN-93 G powder for 7 days followed by NNK-induction on day 7 post dose measured after 4 hrs by LC-ESI-MS/MS method relative to control; assay type: functional; set-up: scale not given: the % may be the effect or the level left
Procedure, shortened: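 Female A/J mice (6–7 weeks, one-week acclimation) fed AIN-93G powdered diet with 200 ppm compound from Day 0 (ethanol-processed diet for controls; n=3 per treatment, n=6 NNK control). Single i.p. NNK, 100 mg/kg in saline, on Day 7; lungs collected 4 h later. DNA isolated from half lung; O6-mG quantified by LC-MS/MS. Mean ± SD; one-way ANOVA with Dunnett's test versus NNK control.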

Mus musculus [2] = assay: Toxicity in NNK-induced long-term lung adenoma A/J mouse model assessed as effect on liver weight at 25 ppm administered with AIN-M powder […] followed by NNK induction on day 7 at 100 mg/kg during compound dosing and […] post last dose measured after day 119; assay type: organism-based; details: in vivo, po
Procedure, shortened: (§1)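 Female A/J mice fed AIN-93G diet with compound at 25 ppm. NNK given i.p. at 100 and 67 mg/kg on Day 7 and Day 14. Switched to AIN-M diet 24 h after the last NNK. On Day 119, mice were weighed, euthanized with CO2, and livers excised and weighed. Relative liver weight is liver weight divided by bodyweight for each mouse.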

Mus musculus [3] = assay: Toxicity in NNK-induced long-term lung adenoma A/J mouse model assessed as effect on liver weight at 25 ppm administered with AIN-M powder for […] followed by NNK induction on day 7 at 100 mg/kg during compound dosing and […] post last dose measured after day 119 relative to body weight; assay type: organism-based; details: in vivo, po; procedure, shortened: as §1
Mus musculus [4] = assay: Toxicity in NNK-induced long-term lung adenoma A/J mouse model assessed as effect on body weight at 25 ppm administered with AIN-M powder […] followed by NNK induction on day 7 at 100 mg/kg during compound dosing and […] at 67 mg/kg post last dose measured every once a week during compound dosing; assay type: organism-based; details: in vivo, po
Procedure, shortened: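 Female A/J mice fed AIN-93G diet with compound at 25 ppm. NNK given i.p. at 100 mg/kg on Day 7 and 67 mg/kg on Day 14. Treated diet ended 24 h after the last NNK, followed by AIN-M diet. Bodyweight recorded once weekly and food intake twice weekly through Day 119.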

Mus musculus [5] = assay: Reduction in NNK-induced long-term lung adenoma formation in A/J mouse at 25 ppm administered with AIN-M powder […] followed by NNK induction on day 7 at 100 mg/kg during compound dosing and […] post last dose measured after day 119 relative to control; assay type: functional; set-up: scale not given: the % may be the effect or the level left
Procedure, shortened: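 Female A/J mice fed AIN-93G powder diet with compound at 25 ppm (added in ethanol, vacuum-dried, dose checked by HPLC). NNK in saline given i.p. at 100 and 67 mg/kg on Day 7 and Day 14. Treated diet stopped 24 h after the last NNK, then AIN-M diet. On Day 119, surface lung adenomas were counted blinded by a pathologist. Mean ± SD; one-way ANOVA with Dunnett's test vs NNK control.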

[6] = Drug level in mouse liver microsomes treated with (+)DHM assessed as CYP450-mediated compound formation by LC-MS/MS method; assay type: ADME
Liver [7] = assay: Drug level in mouse liver microsomes treated with (+)DHM by LC-MS/MS method; assay type: ADME, microsome
[8] = Drug metabolism in mouse liver microsomes assessed as CYP450-mediated 7-(3,4-dihydroxyphenyl)-5-hydroxy-3-methoxyhept-2-enoic acid formation by LC-MS/MS method; assay type: ADME
Liver [9] = assay: Drug metabolism in mouse liver microsomes assessed as 7-(benzo[d][1,3]dioxol-5-yl)-5-hydroxy-3-methoxyhept-2-enoic acid formation by LC-MS/MS method; assay type: ADME, microsome

Row | Compound | Activity (Mus musculus [1]) | Activity (Mus musculus [2]) | Activity (Mus musculus [3]) | Activity (Mus musculus [4]) | Activity (Mus musculus [5]) | also measured
1 | COC1=CC(=O)OC(CCc2ccc3c(c2)CCC3)C1 (stereo not given) | 29.6% | Non-Toxic | Non-Toxic | Non-Toxic | 10.1% | –
2 | CO/C(=C/C(=O)O)CC(O)CCc1ccc(O)c(O)c1 (stereo not given) | – | – | – | – | – | Drug metabolism [6]: Metabolite_Detected
3 | COC1=CC(=O)CC(CCc2ccc3c(c2)CCC3)C1 (stereo not given) | 11.8% | – | – | – | – | –
4 | COC1=CC(=O)CC(CCc2ccc3c(c2)OCO3)C1 (stereo not given) | 63.8% | Non-Toxic | Non-Toxic | Non-Toxic | 89.4% | –
5 | CO/C(=C/C(=O)O)CC(O)CCc1ccc2c(c1)OCO2 (stereo not given) | – | – | – | – | – | Drug metabolism (Liver [7]): Metabolite_Detected
6 | COC1=CC(=O)OC(CCc2ccccc2)C1 (racemic) | 16.4% | Non-Toxic | Non-Toxic | Non-Toxic | 6.3% | –
7 | COC1=CC(=O)OC(CCc2ccc3c(c2)OCO3)C1 (racemic) | 72.3% | Non-Toxic | Non-Toxic | Non-Toxic | 94.2% | –
8 | COC1=CC(=O)O[C@@H](CCc2ccc3c(c2)OCO3)C1 [DIHYDROMETHYSTICIN] | – | – | – | – | – | Drug metabolism [8]: Metabolite_Detected; Drug metabolism (Liver [9]): Metabolite_Detected
